Data published in ChEMBL document CHEMBL4680306, “The 3-D conformational shape of N-naphthyl-cyclopenta[d]pyrimidines affects their potency as microtubule targeting agents and their antitumor activity” (Bioorg Med Chem, 2021).

Legend:
[1] = Cytotoxicity against human SK-MEL-5 cells assessed as inhibition of cell growth measured after 48 hrs by SRB assay; assay type: functional
[2] = system: 786-0; experiment: Cytotoxicity against human 786-0 cells assessed as inhibition of cell growth measured after 48 hrs by SRB assay; assay type: functional
[3] = system: K562; experiment: Cytotoxicity against human K562 cells assessed as inhibition of cell growth measured after 48 hrs by SRB assay; assay type: functional
[4] = system: NCI-H460; experiment: Cytotoxicity against human NCI-H460 cells assessed as inhibition of cell growth measured after 48 hrs by SRB assay; assay type: functional
[5] = system: KM12; experiment: Cytotoxicity against human KM12 cells assessed as inhibition of cell growth measured after 48 hrs by SRB assay; assay type: functional
[6] = system: NCI/ADR-RES; experiment: Cytotoxicity against human NCI/ADR-RES cells assessed as inhibition of cell growth measured after 48 hrs by SRB assay; assay type: functional
[7] = system: U-251; experiment: Cytotoxicity against human U251 cell line assessed as inhibition of cell growth after 48 hrs by SRB assay; assay type: functional, cell-based; conditions: U-251, 48 h
[8] = system: SN12C; experiment: Cytotoxicity against human SN12C cells assessed as inhibition of cell growth measured after 48 hrs by SRB assay; assay type: functional
[9] = Antiproliferative activity against human SK-OV-3 MDR-1-6/6 cells expressing Pgp assessed as decrease in cell growth measured after 48 hrs by SRB method; assay type: functional; conditions: SK-OV-3, 48 h
[10] = system: MDA-MB-435; experiment: Antiproliferative activity against human MDA-MB-435 cell line assessed as inhibition of cell proliferation measured after 48 hrs by SRB assay; assay type: functional, cell-based; conditions: MDA-MB-435, 48 h
Procedure, shortened: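 MDA-MB-435 melanoma cells were assessed by sulforhodamine B assay. IC50 is the mean ± SD of at least three independent experiments, each run in triplicate.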

[11] = system: A498; experiment: Cytotoxicity against human A498 cells assessed as inhibition of cell growth measured after 48 hrs by SRB assay; assay type: functional
[12] = system: LOX IMVI; experiment: Cytotoxicity against human LOX IMVI cells assessed as inhibition of cell growth measured after 48 hrs by SRB assay; assay type: functional
[13] = system: SR; experiment: Cytotoxicity against human SR cells assessed as inhibition of cell growth measured after 48 hrs by SRB assay; assay type: functional
[14] = system: HL-60(TB); experiment: Cytotoxicity against human HL-60(TB) cells assessed as inhibition of cell growth measured after 48 hrs by SRB assay; assay type: functional
[15] = system: T47D; experiment: Cytotoxicity against human T47D cells assessed as inhibition of cell growth measured after 48 hrs by SRB assay; assay type: functional
[16] = system: OVCAR-8; experiment: Cytotoxicity against human OVCAR-8 cells assessed as inhibition of cell growth measured after 48 hrs by SRB assay; assay type: functional
[17] = system: TK-10; experiment: Cytotoxicity against human TK-10 cells assessed as inhibition of cell growth measured after 48 hrs by SRB assay; assay type: functional
[18] = system: OVCAR-4; experiment: Cytotoxicity against human OVCAR-4 cells assessed as inhibition of cell growth measured after 48 hrs by SRB assay; assay type: functional
[19] = system: SF-295; experiment: Cytotoxicity against human SF-295 cells assessed as inhibition of cell growth measured after 48 hrs by SRB assay; assay type: functional
[20] = system: UO-31; experiment: Cytotoxicity against human UO-31 cells assessed as inhibition of cell growth measured after 48 hrs by SRB assay; assay type: functional
[21] = Inhibition of bovine tubulin polymerization assessed as reduction in extent of assembly preincubated for 15 mins followed by addition of reaction mixture measured after 20 mins by turbidimetric assay; set-up: species or system Bos taurus
Procedure, shortened: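 After chilling, GTP was added (0.4 mM final). Turbidity at 350 nm was read after a jump from 0 °C to 30 °C.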

[22] = system: SK-OV-3; experiment: Cytotoxicity against human SK-OV-3 cells assessed as inhibition of cell growth measured after 48 hrs by SRB assay; assay type: functional
[23] = system: MOLT-4; experiment: Cytotoxicity against human MOLT-4 cells assessed as inhibition of cell growth measured after 48 hrs by SRB assay; assay type: functional
[24] = system: IGROV-1; experiment: Cytotoxicity against human IGROV-1 cells assessed as inhibition of cell growth measured after 48 hrs by SRB assay; assay type: functional
[25] = system: U-251; experiment: Cytotoxicity against human U-251 cells assessed as inhibition of cell growth measured after 48 hrs by SRB assay; assay type: functional
[26] = system: MDA-MB-231; experiment: Cytotoxicity against human MDA-MB-231 cells assessed as inhibition of cell growth measured after 48 hrs by SRB assay; assay type: functional
[27] = system: HCT-116; experiment: Cytotoxicity against human HCT-116 cells assessed as inhibition of cell growth measured after 48 hrs by SRB assay; assay type: functional
[28] = system: HCT-15; experiment: Cytotoxicity against human HCT-15 cells assessed as inhibition of cell growth measured after 48 hrs by SRB assay; assay type: functional

## COc1cccc2cc(N(C)c3nc(C)nc4c3CCC4)ccc12
[1]
  GI50: < 10 nM
[2]
  GI50: < 10 nM
[3]
  GI50: < 10 nM
[4]
  GI50: < 10 nM
[5]
  GI50: < 10 nM
[6]
  GI50: < 10 nM
[7]
  IC50: 17.6 nM
[8]
  GI50: < 10 nM
[9]
  IC50: 5.7 nM
[10]
  IC50: 2.8 nM
[11]
  GI50: < 10 nM
[12]
  GI50: < 10 nM
[13]
  GI50: < 10 nM
[14]
  GI50: < 10 nM
[15]
  GI50: < 10 nM
[16]
  GI50: < 10 nM
[17]
  GI50: 9.32 µM
[18]
  GI50: 10.9 nM
[19]
  GI50: < 10 nM
[20]
  GI50: 10.7 nM
[21]
  IC50: 980 nM
[22]
  GI50: < 10 nM
[23]
  GI50: < 10 nM
[24]
  GI50: < 10 nM
[25]
  GI50: < 10 nM
[26]
  GI50: < 10 nM
[27]
  GI50: < 10 nM
[28]
  GI50: < 10 nM
